Laboratory results as given in article PMC5651361 (Alzheimer's & Dementia : Translational Research & Clinical …, 2016).
Where “and” joins values, the source holds several entries; their conditions need not be identical. Identical values can stand only once. Like-named read-outs stand apart in the source and are kept apart here. Each block holds one compound with its values, some of them ahead of it.

Experiments:
[1] = system: pSer9-GSK3β; settings: cortex of CD1 mice; cited from earlier work
[2] = system: pSer9-GSK3β; settings: Tg2576 (APP) AD-transgenic mice; cited from earlier work
[3] = system: tau; settings: 2-week treatment, ventral horn spinal motoneurons and hippocampal CA3 mossy fibers, tau × amyloid precursor protein mice; cited from earlier work
[4] = system: APPxPS1 transgenic mice; test: Object recognition test in APPxPS1 transgenic mice; assay type: in vivo, mouse; settings: data not shown
[5] = Plasma and brain exposure after 5-month repeated oral; assay type: in vivo, mouse; settings: for Brain/plasma AUC(0–24 h) ratio / AUC(0–24 h) / Cmax/Cmin ratio / Cmin / Cmax: 5 months; for 0.002%/0.00067% AUC(0–24 h) ratio: 5 months in diet
How it was run: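 Male WT mice received the test compound in diet (0.00067% or 0.002%) for 5 months. Blood was taken from the mandibular vein of awake mice into lithium heparin and centrifuged at 1500–2000g for 10 min at 4°C; plasma was stored at −80°C. Pons/cerebellum was dissected. Samples spanned 24 h; analytes were acetonitrile-precipitated and measured by LC-MS/MS.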

[6] = system: neurofibrillary tangles; test: Neurofibrillary tangles, Gallyas silver staining; assay type: in vivo, mouse; settings: 6 months
[7] = system: histamine H3-receptor (H3R); settings: compared with ABT-239; cited from earlier work
[8] = system: Ser9-GSK3β; test: Western blot of Ser9-GSK3β in hippocampus; assay type: in vivo, mouse; settings: 2-week treatment, 0.002% and 0.02% in drinking water, THY-Tau22 mice
[9] = system: MIP-1α; test: Hippocampal mRNA expression, quantitative real-time RT-PCR; assay type: in vivo, mouse; settings: 6 months, hippocampus
[10] = system: GFAP; test: as above; assay type: in vivo, mouse; settings: 6 months in diet, hippocampus, THY-Tau22
[11] = system: mice; settings: object recognition test, acute treatment; cited from earlier work
[12] = system: rats; settings: object recognition test, acute treatment; cited from earlier work
[13] = system: THY-Tau22 mice; test: Shape and spatial object recognition test; assay type: in vivo, mouse; settings: for recognition index, shape episodic memory: Fig. 2A; for recognition index, shape episodic memory / recognition index, spatial episodic memory: means ± SEM; for recognition index, spatial episodic memory: Fig. 2B
How it was run: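 Individually housed male THY-Tau22 and WT littermates (enriched environment, reverse light/dark cycle) received diet dosing from age 2 months for 4 or 6 months. Object recognition used a 59 × 59 × 30 cm PVC open field (black walls, white floor) with an overhead camera. Washout groups were tested for shape at 10 d and spatial memory at 17 d after cessation. Recognition index is reported as mean ± SEM.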

[14] = system: cystatin F; test: Hippocampal mRNA expression, quantitative real-time RT-PCR; assay type: in vivo, mouse; settings: 6 months in diet, hippocampus, THY-Tau22
[15] = system: AT8 (pSer199/202-Thr205) tau; test: AT8 immunostaining, quantitative image analysis; assay type: in vivo, mouse; settings: 6 months, cortex
How it was run: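 Male THY-Tau22 mice received the test compound in diet (0.0002%, 0.002% or 0.02%) for 6 months from age 2 months. Hemibrains were immersion-postfixed 7 days at 4°C in 4% formaldehyde, and 20 μm serial sagittal cryostat sections were cut. AT8 immunostaining was quantified by virtual-slide scanning image analysis as mean positive cell bodies count. Dunnett tests were run on log-transformed data, n = 9 mice/group.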

[16] = system: tau protein; assay type: in vivo, mouse; settings: for change in tau phosphorylation at Ser199/202-Thr205 (AT8 signal): 6 months in diet, not significant
How it was run: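 Cortex or hippocampus from THY-Tau22 mice given diet dosing for 6 months was homogenized in RIPA buffer (pH 7.5) with protease inhibitors, 1 μM okadaic acid and 100 mM NaF, then centrifuged at 16,000g for 10 min at 4°C. Protein (5 or 20 μg) was run on 4–12% Bis-Tris gels, transferred to PVDF and blocked in 5% milk. Primary antibodies were applied overnight at 4°C. Values are relative, n = 7–9/group.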

SMILES: C[C@@H]1CCCN1CCc1cc2cc(-c3ccc(C#N)cc3)ccc2o1 [ABT-239]
levels of pSer9-GSK3β (inactive form of GSK3β) [1]: increased the levels | reduction in hippocampal pSer9-GSK3β levels [2]: reversed the reduction | tau hyperphosphorylation (AT8 site) [3]: decreases tau hyperphosphorylation

Brain/plasma AUC(0–24 h) ratio ([5]; 0.00067% in diet): 3.5 | AUC(0–24 h) ([5]; 0.00067% in diet, brain): 110 ng·h/g | AUC(0–24 h) ([5]; 0.00067% in diet, plasma): 31 ng·h/mL | Cmax/Cmin ratio ([5]; 0.00067% in diet, plasma): 1.4 | Cmin ([5]; 0.00067% in diet, plasma): 1.26 ng/mL and 4.83 nM | Cmax/Cmin ratio ([5]; 0.00067% in diet, pons/cerebellum): 1.5 | Brain/plasma AUC(0–24 h) ratio ([5]; 0.002% in diet): 3.5 | AUC(0–24 h) ([5]; 0.002% in diet, brain): 390 ng·h/g | AUC(0–24 h) ([5]; 0.002% in diet, plasma): 110 ng·h/mL | Cmax ([5]; 0.002% in diet, plasma): 24.8 nM | Cmax/Cmin ratio ([5]; 0.002% in diet, plasma): 2.7 | Cmin ([5]; 0.002% in diet, plasma): 2.44 ng/mL and 9.35 nM | Cmax ([5]; 0.002% in diet, plasma, male WT mice): 6.48 ng/mL | Cmax/Cmin ratio ([5]; 0.002% in diet, pons/cerebellum): 2.1 | 0.002%/0.00067% AUC(0–24 h) ratio ([5]; plasma): 3.5 | 0.002%/0.00067% AUC(0–24 h) ratio ([5]; pons/cerebellum): 3.5
SMILES: CN1CCCC1CCNS(=O)(=O)c1ccc2c(c1)CN(CC1CCCCC1)CC2 (centres unmarked) [SAR110894]
memory deficits in APPxPS1 transgenic mice [4]: decreased memory deficits | change in number of NFTs ([6]; 0.002% in diet, cortex, P = .0001): −48% | change in number of NFTs ([6]; 0.002% in diet, hippocampus, P < .0001): −25% | change in number of NFTs ([6]; 0.02% in diet, amygdala, P = .0065): −31% | change in number of NFTs ([6]; 0.02% in diet, cortex, P = .0019): −41% | change in number of NFTs ([6]; 0.02% in diet, hippocampus, P = .0006): −22% | affinity and selectivity for H3R [7]: higher affinity and selectivity than ABT-239 | level of Ser9-GSK3β (inactive form of GSK3β) [8]: no effect | change in expression of MIP-1α ([9]; 0.0002% in diet, THY-Tau22, P = .0087): −35% | change in expression of MIP-1α ([9]; 0.002% in diet, THY-Tau22, P = .0184): −36% | expression of GFAP [10]: no effect | memory deficits induced by infusion of Aβ(25–35) [11]: decreased the memory deficits | scopolamine-induced memory deficits [12]: prevented the occurrence | deficit in shape episodic memory ([13]; 0.00067% in diet, 4 months, THY-Tau22 mice, confirmatory study, Fig. 2C): no effect | deficit in spatial episodic memory ([13]; 0.00067% in diet, 4 months, THY-Tau22 mice, confirmatory study, Fig. 2D): reduced the deficit | recognition index, shape episodic memory ([13]; 0.002% in diet, THY-Tau22 mice, P = .0010): 64 ± 2% | recognition index, spatial episodic memory ([13]; 0.002% in diet, THY-Tau22 mice, P = .0153): 58 ± 3% | procognitive effect on shape episodic memory after treatment washout ([13]; 0.002% in diet, after 1 week of washout, Fig. 2C): still persisted | procognitive effect on spatial episodic memory after treatment washout ([13]; 0.002% in diet, after 2 weeks of washout, Fig. 2D): still persisted | recognition index, shape episodic memory ([13]; 0.02% in diet, THY-Tau22 mice, P = .0104): 61 ± 3% | recognition index, spatial episodic memory ([13]; 0.02% in diet, THY-Tau22 mice, P = .0002): 60 ± 2% | cognitive deficits in THY-Tau22 mice ([13]; administered during 4 or 6 months starting at the age of 2 months): prevented cognitive deficits | expression of cystatin F [14]: no effect | decrease in number of AT8-positive neuronal cell bodies ([15]; 0.002% in diet, THY-Tau22, P = .0010): 47% | intensity of AT8 immunostaining within neuronal cell bodies and fibers ([15]; 0.002% in diet, data not shown): marked decrease | decrease in number of AT8-positive neuronal cell bodies ([15]; 0.02% in diet, THY-Tau22, P = .0250): 32% | change in tau phosphorylation at pSer214 ([16]; 0.002% in diet, 6 months, cortex, P = .0052): −35% | change in tau phosphorylation at pSer422 ([16]; 0.002% in diet, 6 months, cortex, no effect, P = .3019): −20% | change in tau phosphorylation at pThr181 (AT270 signal) ([16]; 0.002% in diet, 6 months, cortex, no effect, P = .4830): −16% | change in AD2 signal ([16]; 0.002% in diet, 6 months, cortex, second independent Western blot evaluation, P = .0191, Fig. 4F): −37% | change in AD2 signal ([16]; 0.002% in diet, 6 months, cortex, trend, P = .2766, Fig. 4B): −57% | change in total tau (Tau5 signal) ([16]; 0.002% in diet, 6 months, cortex, unchanged, P = .0950): −17% | change in tau phosphorylation at residues 396/404 (AD2 signal) ([16]; 0.002% in diet, 6 months, hippocampus, THY-Tau22, P = .0291): −37% | tau hyperphosphorylation (AD2 or AT8) ([16]; 2-week treatment, 0.002% and 0.02% in drinking water, hippocampus, 5- to 6-month-old THY-Tau22 mice): no effect | change in tau phosphorylation at Ser199/202-Thr205 (AT8 signal) ([16]; cortex, P = .8054, Fig. 4E): −29% | change in tau phosphorylation at Ser199/202-Thr205 (AT8 signal) ([16]; hippocampus, P = .5560, Fig. 4D): −22% | tau hyperphosphorylation (AD2 or AT8 epitopes) ([16]; acute administration 3 and 10 mg/kg orally, cingulate cortex, 3-month-old THY-Tau22 mice, data not shown): no effect
